Runt-CBFb FRET – inhibitors of human RUNX1 Runt domain binding to CBFb; Cerulean-Runt/Venus-CBFb FRET ratio 530/480, 1 h; Q01196+Q13951; 220,000 compounds, 0.46% hits; inhibition, % at 20 µM;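 active = inhibition over about 50% at 20 µM in the single-dose screen, limit read from the data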
Target sequence (Q01196 whole entry, looked up, the tested form may be a part): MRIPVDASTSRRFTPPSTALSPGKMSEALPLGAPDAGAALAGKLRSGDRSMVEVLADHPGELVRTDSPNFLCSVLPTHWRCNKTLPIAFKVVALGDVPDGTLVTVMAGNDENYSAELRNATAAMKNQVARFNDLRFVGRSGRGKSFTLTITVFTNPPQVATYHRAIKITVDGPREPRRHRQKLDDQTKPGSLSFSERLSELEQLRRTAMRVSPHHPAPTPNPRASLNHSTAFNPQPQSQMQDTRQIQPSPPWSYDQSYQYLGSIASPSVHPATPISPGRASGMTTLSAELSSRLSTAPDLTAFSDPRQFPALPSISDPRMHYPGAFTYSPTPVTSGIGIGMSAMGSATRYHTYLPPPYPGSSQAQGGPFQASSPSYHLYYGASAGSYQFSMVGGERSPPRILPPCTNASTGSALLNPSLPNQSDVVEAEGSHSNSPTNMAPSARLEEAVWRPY
Target sequence (Q13951 whole entry, looked up, the tested form may be a part): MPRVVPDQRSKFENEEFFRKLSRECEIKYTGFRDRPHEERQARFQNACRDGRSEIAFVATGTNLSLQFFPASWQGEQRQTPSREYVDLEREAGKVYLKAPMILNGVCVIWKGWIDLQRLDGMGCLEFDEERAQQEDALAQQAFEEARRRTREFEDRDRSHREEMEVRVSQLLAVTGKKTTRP
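test system = Cerulean-Runt domain fusion protein, energy donor | probe or stimulus = Venus-CBFb binding partner, 100 nM | incubation = two 1 h room-temperature incubations shielded from light | detection = fluorescence energy transfer, 422 nm excitation, 530/480 nm emission | measure = loss of energy transfer signal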
RanGTP-Impb inh – inhibitors of RanGTP-importin-beta interaction, primary screen, biochemical, FRET, CFP-Ran, YFP-importin-beta, homogeneous; cell-free CFP-Ran/YFP-importin-beta FRET ratio; inhibition, % (no concentration beside the values); 300,000 compounds, 1.1% hits; AID 2216;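 active = more than half of the replicate wells show a fall in the fluorescence ratio signal beyond about 16%, limit read from the data, passing the limit was not always enough; inconclusive = exactly half of the replicate wells pass the set limit; inactive = fewer than half of replicates pass the limit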
Hck Nef HTS – inhibitors of human Hck kinase activated by Nef | P08631 | Recombinant Hck-YEEI plus Nef, Z-Lyte FRET kinase assay | AID 463187 | 220,000 compounds, 0.68% hits | inhibition, % at 20 µM;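 active = Hck-Nef kinase inhibition above about 50%, limit read from the data; inactive = inhibition below that limit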
Runt-SMMHC FRET – blocks binding of human RUNX1 Runt domain to CBFb-SMMHC. 220,000 compounds, 0.74% hits. inhibition, % at 20 µM. Cerulean-Runt/Venus-CBFb-SMMHC FRET ratio 530/480, 1 h. Q01196+Q13951;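 active = mean inhibition across duplicate retests at 20 µM reaching about 50%, limit read from the data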;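 note: inhibitors lower the FRET ratio by blocking Runt binding to CBFb-SMMHC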
YIC FRET counter – counter-screen for RanGTP-importin-beta inhibitors: YIC FRET probe. shares compounds with RanGTP-Impb inh. Purified YIC probe, intramolecular FRET ratio YFP/CFP. IC50, µM. 1,000 compounds, 40% hits;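 active = fitted half-maximal inhibitory concentration no more than tenfold above the top dose tested; inconclusive = flat fit with 30 to 70% activity, or poor fit; inactive = half-maximal concentration beyond tenfold above the top dose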
Numbers stand for hits; i = inactive; ? = inconclusive; nt = no result shown. Rows were chosen to be rich in hits. Some 1.7% of all compounds tested hit in one or more screens of this group.

SMILES | Runt-CBFb FRET | RanGTP-Impb inh | Hck Nef HTS | Runt-SMMHC FRET | YIC FRET counter
Cc1ccccc1-n1cnc2cc(NCc3cccs3)ccc21 | i | 22 | i | i | i
O=C(NCC1CCN(Cc2ccccc2Cl)CC1)Nc1ccccc1F | nt | 17 | nt | nt | i
Cc1ccc(C)c(NC(=S)N(C)CCc2ccccn2)c1 | i | 25 | i | i | i
Cc1c2ccccc2nc2ccccc12 | nt | i | nt | nt | nt
CCOC(=O)/C(C#N)=C\c1ccc(N2CCN(C)CC2)cc1 | i | 21 | i | i | 16
COc1ccc(CCNC(=O)c2cc3c(=O)n4cccc(C)c4nc3n(CCCN3CCOCC3)c2=N)cc1 | nt | 39 | nt | nt | 4.4
Cc1ccc2c(c1)-c1ncc(C(=O)c3cc(Br)ccc3O)cc1CO2 | i | i | i | i | nt
O=C(CCN1C(=O)c2ccccc2C1=O)N1CCN(Cc2ccccc2)CC1 | i | i | i | i | nt
CCOCCCNC(=O)NC(=O)CN1CCN(S(=O)(=O)c2ccc3c(c2)OCCO3)CC1 | i | 19 | i | i | i
COc1cccc(C(NC(=O)c2ccccc2F)NC(=O)c2ccccc2F)c1 | i | i | i | i | nt
Cc1cc(C)c(S(=O)(=O)c2cccc(C)c2C)c(=O)[nH]1 | nt | i | nt | nt | nt
Cc1ccc(C(=O)NCCNS(=O)(=O)c2ccccc2[N+](=O)[O-])cc1 | nt | i | nt | nt | nt
COc1cc(/C=C(/NC(=O)c2ccccc2)C(=O)N2CCOCC2)c([N+](=O)[O-])cc1OC | nt | i | nt | nt | nt
O=C(O)/C=C/C(=O)Nc1ccc2c(c1)NC(=O)CO2 | i | 34 | i | i | i
CC(=O)Nc1cc(C(=O)N(C)Cc2ccco2)ccc1Sc1ccc(Cl)cc1 | i | 18 | i | i | i
CCC(C)(C)n1nnnc1C(c1ccc(O)cc1)N1CCc2ccccc2C1 (centres undefined) | i | i | i | i | nt
O=C(CN1C2=NCCCN2c2ccccc21)c1ccc(Cl)cc1Cl | i | i | i | i | nt
CC[C@H](C)C(C(=O)N1CCN(C(=O)OC(C)(C)C)CC1)n1cc(C(Cc2ccc(O)cc2)NC(=O)OC(C)(C)C)nn1 (some centres undefined) | i | i | i | i | nt
CCCS(=O)(=O)c1nc(S(=O)(=O)c2ccc(C)cc2)c(NCc2ccccn2)s1 | i | i | i | i | nt
COCCNC(=O)C(c1c[nH]c2ccccc12)N(C(=O)c1snc(C(N)=O)c1N)c1cccc(OC)c1 (centres undefined) | i | i | i | i | nt
Cc1ccc(C)c(NC(=O)CCN2CCN(c3ccccc3F)CC2)c1 | nt | i | nt | nt | nt
CCC(C)c1ccc(OCC(=O)O)cc1 (centres undefined) | i | 24 | i | i | i
CCOC(=O)N1CCN(c2cc(=O)n(-c3ccccc3C)c(=O)[nH]2)CC1 | i | 36 | i | i | i
CCCn1nc(NC(=O)CC(C)C)c2cc3cccc(C)c3nc21 | nt | 20 | nt | nt | 32
c1ccc(-c2nc(-n3nc4ccccc4n3)nc3ccccc23)cc1 | i | i | i | i | nt
SMILES | Runt-CBFb FRET | RanGTP-Impb inh | Hck Nef HTS | Runt-SMMHC FRET | YIC FRET counter
COc1ccc(N2CCN(c3nc4ccccc4n3CC(=O)c3ccccc3)CC2)cc1 | i | i | i | i | nt
COc1cc2c(cc1OC)CN(Cc1cc(=O)oc3cc(C)c(Cl)cc13)CC2 | i | 23 | i | i | i
Cc1ccc(-n2nc(C)c3onc(C)c3c2=O)cc1 | i | i | i | i | nt
COc1ccccc1CNC(=O)COC(=O)Cc1ccc(Cl)cc1 | i | 17 | i | i | i
C[C@@H]1CCCCO[C@@H](CN(C)C(=O)CCC(F)(F)F)[C@@H](C)CN([C@@H](C)CO)C(=O)c2cc(NC(=O)CCC(F)(F)F)ccc2O1 | nt | nt | nt | nt | i
Cc1ccc2c(CN3CCN(Cc4ccccc4)CC3)cc(=O)oc2c1 | nt | i | nt | nt | nt
CC(C)NC(=O)NC(=O)COC(=O)c1ccccc1O | i | 16 | i | i | i
O=C(O)Cn1c2c(c3ccccc31)CSc1ccc(Cl)cc1-2 | nt | i | nt | nt | nt
CC1=NN(C(=O)Cn2nc([N+](=O)[O-])cc2C)C(O)(C(F)(F)F)C1 (centres undefined) | i | 18 | i | i | i
CCS(=O)(=O)c1nc(S(=O)(=O)c2ccc(C)cc2)c(NCc2ccccn2)s1 | i | 16 | i | i | i
O=C1COc2ccc(C(=O)/C=C/c3ccccc3)cc2N1 | i | i | i | i | nt
CN1CCN(C(=O)c2ccccc2Nc2ccc(SC(F)F)cc2)CC1 | i | 19 | i | i | i
CN(C)CCCN(C(=O)c1ccc(Br)s1)c1nc2cc3c(cc2s1)OCCO3 | nt | 22 | nt | nt | i
CC(C)(C)c1ccc(Cn2nnc3c(=O)[nH]c(C4CCN(C(=O)c5ccco5)CC4)nc32)cc1 | nt | i | nt | nt | nt
CC1CN(Cc2cc(=O)oc3cc(O)ccc23)CC(C)O1 (centres undefined) | nt | 19 | nt | nt | 16
CCOC(=O)/C(=N\Nc1ccc(C(C)=O)cc1)c1csc(Nc2ccccc2)n1 | i | 18 | i | i | i
COc1ccc(CNc2ccc3c(c2)ncn3-c2ccccc2OC)cc1 | i | 29 | i | i | i
COc1ccc(NC(=O)CSCC(=O)Nc2sccc2C#N)cc1 | nt | i | nt | nt | nt
COc1ccccc1N=C(C)C1=C(O)CC(c2ccccc2)CC1=O (centres undefined) | i | 20 | i | i | i
Cc1ccc(-c2nn3c(C)nnc3s2)cc1NC(=O)c1ccc(-c2cccc(Cl)c2)o1 | i | i | i | i | nt
Cc1c(NC2=CC(=O)CCC2)c(=O)n(-c2ccccc2)n1C | i | 18 | i | i | i
NC(=S)N/N=C/c1ccccc1OC(=O)c1cc2ccccc2oc1=O | nt | i | nt | nt | nt
C=CCOc1c(Br)cc(CNc2ccc(NC(=O)C(C)C)c(OC)c2)cc1OC | i | 27 | i | i | i
Cc1cc([N+](=O)[O-])nn1CC(=O)N1N=C(C(F)F)CC1(O)C(F)F (centres undefined) | i | i | i | i | nt
Cc1c(Br)c(=O)oc2c(Br)c(O)c(O)cc12 | 55 | 26 | i | 76 | 11
SMILES | Runt-CBFb FRET | RanGTP-Impb inh | Hck Nef HTS | Runt-SMMHC FRET | YIC FRET counter
O=C(c1cc(COc2ccc(F)cc2Cl)on1)N1CCCC(c2ccccc2)C1 (centres undefined) | i | 18 | i | i | i
CCCOc1ccc(C2C(C(=O)OC)=CN(CCOC)C=C2C(=O)OC)cc1 | 88 | 25 | 56 | nt | 17
COCc1cc(CN2CCN(C)CC2)c(O)c2ncccc12 | i | 26 | i | i | i
CC(C)(C)C(=O)CSc1nnc(Nc2ccccc2)s1 | i | i | i | i | nt
COc1ccc(N(Cc2ccccc2)N=O)cc1 | nt | i | nt | nt | nt
CCOC(=O)CC1C(=O)NCCN1S(=O)(=O)c1ccc(Cl)cc1Cl (centres undefined) | i | i | i | i | nt
COC(=O)C1=CN(C2CC2)C=C(C(=O)OC)C1c1ccc(C(F)(F)F)cc1 | 80 | 26 | i | 123 | 19
CCc1ccc(C(=O)c2cc3ccc(O)cc3oc2=O)cc1 | nt | 45 | nt | nt | 11
Cn1c(NNC(=O)c2c(F)cccc2F)cc(=O)n(C)c1=O | i | i | i | i | nt
COc1cc2c(cc1OC)CN(Cc1cc(=O)oc3c(C)c(C)ccc13)CC2 | i | 20 | i | i | i
O=C(N/C(=C/c1cccc([N+](=O)[O-])c1)C(=O)N1CCCCC1)c1cccs1 | i | i | i | i | nt
O=C(NCCCNC(=O)c1cc(Cl)ccc1Cl)c1ccco1 | nt | i | nt | nt | nt

Bioassay records: PubChem, several laboratories
